Measurements: paper PMC3644109 (Nature Communications, 2013)
Blank lines part the entries; values can stand above or below the molecule they belong to.

What was measured:
AtALMT9 [1] = target: T1, AtALMT9 (Arabidopsis thaliana, UniProt Q9LS46); test: patch clamp of excised cytosolic-side-out vacuolar patches, chloride current; assay type: biochemical; settings: activator; 1 mM cytosolic; 100 mM chloride bath, pH 7.5
T1 sequence (Q9LS46 1-598): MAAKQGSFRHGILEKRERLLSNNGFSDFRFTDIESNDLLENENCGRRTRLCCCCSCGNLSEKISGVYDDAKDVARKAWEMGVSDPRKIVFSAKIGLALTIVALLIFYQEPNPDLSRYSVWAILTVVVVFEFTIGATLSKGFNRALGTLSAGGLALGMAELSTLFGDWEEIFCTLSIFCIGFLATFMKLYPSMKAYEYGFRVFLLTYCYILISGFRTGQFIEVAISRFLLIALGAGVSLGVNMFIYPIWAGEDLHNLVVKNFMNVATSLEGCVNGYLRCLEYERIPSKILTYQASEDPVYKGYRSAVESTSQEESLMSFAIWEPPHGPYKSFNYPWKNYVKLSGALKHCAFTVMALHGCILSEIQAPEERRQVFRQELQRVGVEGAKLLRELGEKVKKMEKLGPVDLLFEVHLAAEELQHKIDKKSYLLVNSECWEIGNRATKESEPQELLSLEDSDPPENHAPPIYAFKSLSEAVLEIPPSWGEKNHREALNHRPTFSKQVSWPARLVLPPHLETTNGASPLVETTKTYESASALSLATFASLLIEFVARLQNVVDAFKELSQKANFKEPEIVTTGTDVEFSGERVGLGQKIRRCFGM
In short: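 Vacuoles came from transiently transformed N. benthamiana leaves expressing the channel (2–3 days post-agroinfiltration) and were released from mesophyll protoplasts by EDTA and mild osmotic shock. Excised cytosolic-side-out patches (seal >2 GΩ) were held in symmetrical chloride: pipette 100 mM HCl pH 6, bath 100 mM HCl, 3 mM MgCl₂, 0.1 mM CaCl₂ pH 7.5. Test compound was perfused on the cytosolic side. Steady currents were compared at -120 mV, before versus after.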

AtALMT9 [2] = target: T1, AtALMT9; test: patch clamp of excised cytosolic-side-out vacuolar patches, chloride current; assay type: biochemical; settings: activator, not permeant, -120 mV, chloride bath, pH 7.5
AtALMT9 [3] = target: T1, AtALMT9; test: patch clamp of excised cytosolic-side-out vacuolar patches, Hill fit; assay type: cell-based
[4] = substrate: O=C(O)C[C@H](O)C(=O)O; test: cells, lysate or membranes; settings: malate transport into vacuole

Molecule: O=C(O)/C=C/C(=O)O [fumarate]
fold increase of chloride current at 1 mM (AtALMT9 [1]): 5.7±0.4 fold

Molecule: O=C(O)c1cccc(C(=O)O)c1 [isophtalate]
fold increase of chloride current (AtALMT9 [2]): 2.1±0.1 fold

B1: AtALMT9 (Arabidopsis thaliana) (protein)
chain: T1 sequence (Q9LS46 1-598)
Km [4]: 27 mM

Second part, the molecule after the results:

fold increase of chloride current at 1 mM (AtALMT9 [1]): 2.0±0.2 fold
Molecule: O=C(O)CC(=O)C(=O)O [oxaloacetate]

EC50 (AtALMT9 [3]): 300 µM
Molecule: O=C(O)C[C@H](O)C(=O)O [malate]
